From ChEMBL document CHEMBL1142689, “Identification of 2-(4-benzyloxyphenyl)-N- [1-(2-pyrrolidin-1-yl-ethyl)-1H-indazol-6-yl]acetamide, an orally efficacious melanin-concentrating hormone receptor 1 antagonist for the treatment of obesity” (J Med Chem, 2005)

What was measured:
[1] = target: T1, Melanin-concentrating hormone receptor 1 (Homo sapiens, UniProt Q99705); assay: Inhibition of melanin concentrating hormone receptor 1 from human neuronal IMR-32 cells; format: cell-based
[2] = target: T1, Melanin-concentrating hormone receptor 1; assay: Inhibition of melanin concentrating hormone receptor 1-mediated [Ca2+] release in human neuronal IMR-32 cells; format: functional, cell-based
[3] = Area under concentration time curve in brain of mice following peroral administration of 10 mg/kg of the compound; format: ADME, organism-based; design: dose 10 mg/kg, route oral; conditions: mouse, in vivo, po
Method in brief: (§1)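 DIO mice given a single 10 mg/kg oral dose in 1% Tween-80 in water. Plasma and brain drug levels were measured over time. Cmax is the average of the three mice with the highest concentrations. AUC0-t was calculated by the linear trapezoidal rule, and the residual area (Ct/β) was added to give AUC0-∞. C12h is the brain level at 12 h postdose.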

[4] = Area under concentration time curve in plasma of mice following peroral administration of 10 mg/kg of the compound; format: ADME, organism-based; design: dose 10 mg/kg, route oral; conditions: mouse, in vivo, po; method in brief: as §1
[5] = Maximum concentration in brain of mice following peroral administration at 10 mg/kg; n=3; format: ADME, organism-based; design: dose 10 mg/kg, route oral; conditions: mouse, po; method in brief: as §1
[6] = Maximum concentration in brain of mice at 12 hours following peroral administration at 10 mg/kg; n=3; format: ADME, organism-based; design: dose 10 mg/kg, route oral; conditions: mouse, po; method in brief: as §1
[7] = Area under concentration time curve in brain of mice following peroral administration at 10 mg/kg; n=3; format: ADME, organism-based; design: dose 10 mg/kg, route oral; conditions: mouse, in vivo, po; method in brief: as §1
[8] = Area under concentration time curve in plasma of mice following peroral administration at 10 mg/kg; n=3; format: ADME, organism-based; design: dose 10 mg/kg, route oral; conditions: mouse, in vivo, po; method in brief: as §1
[9] = test system: Mus musculus; assay: Body weight of mice on day 14 following peroral administration at 10 mg/kg, twice a day; n = 12; format: functional; conditions: route oral
Method in brief: (§2)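 Chronic study in DIO mice fed a high-fat diet ad libitum. Dosing was by oral gavage, bid for 14 days, in 4 mL/kg of 1% Tween-80 in water, with vehicle controls. Body weight and food intake were recorded on days 1, 4, 7, 11 and 14. Body-weight change is in grams relative to day 0, and % change is relative to vehicle. Mean ± SEM, n = 12.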

[10] = test system: Mus musculus; assay: Body weight of mice on day 14 following peroral administration at 30 mg/kg, twice a day; n = 12; format: functional; conditions: route oral; method in brief: as §2
[11] = Concentration in brain of mice,17 hours after administration of final dose at 30 mg/kg, twice a day; format: ADME, organism-based; design: dose 30 mg/kg; conditions: mouse, read-out: Cmax
Method in brief: (§3)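 DIO mice received the test compound orally, bid, in 1% Tween-80 in water for 14 days. Plasma and brain drug concentrations were measured 1 h (taken as Cmax) or 17 h after the final dose on day 14. Mean ± SEM, n = 3.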

[12] = test system: Mus musculus; assay: Change in body weight of mice on day 14 following peroral administration at 30 mg/kg, twice a day; n = 12; body weight at day 0 = 45 g; format: functional; conditions: route oral; method in brief: as §2
[13] = test system: Mus musculus; assay: Change in body weight of mice on day 14 following peroral administration at 10 mg/kg, twice a day; n = 12; body weight at day 0 = 44.7 g; format: functional; conditions: route oral; method in brief: as §2
[14] = Concentration in brain of mice,1 hour after administration of final dose at 10 mg/kg, twice a day; format: ADME, organism-based; design: dose 10 mg/kg; conditions: mouse, read-out: Cmax; method in brief: as §3
[15] = Concentration in brain of mice,1 hour after administration of final dose at 30 mg/kg, twice a day; format: ADME, organism-based; design: dose 30 mg/kg; conditions: mouse, read-out: Cmax; method in brief: as §3
[16] = Concentration in plasma of mice,1 hour after administration of final dose at 10 mg/kg, twice a day; format: ADME, organism-based; design: dose 10 mg/kg; conditions: mouse, read-out: Cmax; method in brief: as §3
[17] = Concentration in plasma of mice,1 hour after administration of final dose at 30 mg/kg, twice a day; format: ADME, organism-based; design: dose 30 mg/kg; conditions: mouse, read-out: Cmax; method in brief: as §3
[18] = Concentration in brain of mice,17 hours after administration of final dose at 10 mg/kg, twice a day; format: ADME, organism-based; design: dose 10 mg/kg; conditions: mouse, read-out: Cmax; method in brief: as §3
[19] = Concentration in plasma of mice,17 hours after administration of final dose at 10 mg/kg, twice a day; format: ADME, organism-based; design: dose 10 mg/kg; conditions: mouse, read-out: Cmax; method in brief: as §3
[20] = Concentration in plasma of mice,17 hours after administration of final dose at 30 mg/kg, twice a day; format: ADME, organism-based; design: dose 30 mg/kg; conditions: mouse, read-out: Cmax; method in brief: as §3
[21] = Maximum concentration of the compound in brain of mice following peroral administration at 10 mg/kg; n=3; format: ADME, organism-based; design: dose 10 mg/kg, route oral; conditions: mouse, po; method in brief: as §1
[22] = test system: Mus musculus; assay: Body weight of mice on day 14 following peroral administration at 10 mg/kg, 4 times a day; n = 12; format: functional; conditions: route oral
[23] = test system: Mus musculus; assay: Change in body weight of mice on day 14 following peroral administration at 10 mg/kg, 4 times a day; n = 12; body weight at day 0 = 43.2 g; format: functional; conditions: route oral

T1 sequence (Q99705 whole entry): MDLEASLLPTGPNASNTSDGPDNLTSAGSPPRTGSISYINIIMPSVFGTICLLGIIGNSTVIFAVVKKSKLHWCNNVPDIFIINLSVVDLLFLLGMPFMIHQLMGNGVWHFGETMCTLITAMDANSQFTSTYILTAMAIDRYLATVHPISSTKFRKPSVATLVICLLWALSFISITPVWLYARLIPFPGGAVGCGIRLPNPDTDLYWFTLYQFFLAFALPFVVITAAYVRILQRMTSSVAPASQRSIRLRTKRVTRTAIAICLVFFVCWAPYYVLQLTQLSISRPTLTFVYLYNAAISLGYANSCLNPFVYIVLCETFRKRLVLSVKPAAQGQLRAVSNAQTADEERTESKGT

SMILES | IC50 [1] | IC50 [2] | Cmax [5] | Cmax [6] | AUC [7] | AUC [8] | also measured
O=C(CNCc1ccc(Oc2ccccc2)cc1)Nc1ccc2ncn(CCN3CCCC3)c2c1 | 299 nM | 1810 nM |  |  |  |  | AUC [3]: 0.674 µg/h/g; AUC [4]: 1.16 µg/h/mL
O=C(Cc1ccc(OCc2ccccc2)cc1)Nc1cccc2nn(CCN3CCCC3)cc12 | 41.4 nM | 287 nM | 214 ng/g | 12.3 ng/g | 0.214 µg/h/g | 2.09 µg/h/g | 
O=C(Cc1ccc(OCc2ccccc2)cc1)Nc1ccc2c(c1)ncn2CCN1CCCC1 | 772 nM | > 10000 nM |  |  |  |  | 
O=C(Cc1ccc(OCc2ccccc2)cc1)Nc1ccc2cn(CCN3CCCC3)nc2c1 | 146 nM | 874 nM |  |  |  |  | 
O=C(Cc1ccc(OCc2ccccc2)cc1)Nc1ccc2cnn(CCN3CCCC3)c2c1 | 1.4 nM | 11 nM | 177 ng/g | 29 ng/g | 1.33 µg/h/g | 2.12 µg/h/g | Body weight [9]: 42.6 g; Body weight [10]: 39.7 g; concentration at 17 h [11]: 5.35 ng/mL; Activity [12]: -15.2%; Activity [13]: -8.25%; concentration at 1 h [14]: 115 ng/mL; concentration at 1 h [15]: 233 ng/mL; concentration at 1 h [16]: 168 ng/mL; concentration at 1 h [17]: 824 ng/mL; concentration at 17 h [18]: 7.02 ng/mL; concentration at 17 h [19]: 0.39 ng/mL; concentration at 17 h [20]: 2.23 ng/mL
O=C(Cc1ccc(OCc2ccccc2)cc1)Nc1ccc2nn(CCN3CCCC3)cc2c1 | 1990 nM | > 10000 nM |  |  |  |  | 
O=C(Cc1ccc(OCc2ccccc2)cc1)Nc1ccc2c(cnn2CCN2CCCC2)c1 | 558 nM | > 10000 nM | 4260 ng/g | 76 ng/g | 10.4 µg/h/g | 8.51 µg/h/g | 
O=C(Cc1ccc(OCc2ccccc2)cc1)Nc1ccc2ccn(CCN3CCCC3)c2c1 | 22 nM | 1470 nM |  |  |  |  | AUC [3]: 0.348 µg/h/g; AUC [4]: 1.37 µg/h/mL
O=C(Cc1ccc(OCc2ccccc2)cc1)Nc1cccc2c1cnn2CCN1CCCC1 | 24.5 nM | 71 nM | 464 ng/g | 8.11 ng/g | 1.18 µg/h/g | 0.611 µg/h/g | 
O=C(Cc1ccc(OCc2ccccc2)cc1)Nc1ccc2ncn(CCN3CCCC3)c2c1 | 161 nM | > 10000 nM |  |  | 0.244 µg/h/g | 0.937 µg/h/g | Cmax [21]: 54.4 ng/g
CCN[C@@H](C)Cc1cccc(C(F)(F)F)c1 [DEXFENFLURAMINE] |  |  |  |  |  |  | Body weight [22]: 40.4 g; Activity [23]: -10.1%
